In ChEMBL document CHEMBL1126944, “Benzoquinazoline inhibitors of thymidylate synthase: enzyme inhibitory activity and cytotoxicity of some sulfonamidobenzoylglutamate and related derivatives” (J Med Chem, 1993):

Tests used:
[1] = system: MOLT-4; test: Inhibition constant against the transport of [3H]- methotrexate (MTX) by MOLT-4 T-cell; type: functional, Homo sapiens
How it was run: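 Uptake of [3H]methotrexate, a substrate of the reduced folate carrier, into MOLT-4 T-cell leukemia cells measured with and without compound. Inhibition constant derived against this transport.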

[2] = system: MCF7; test: Cell culture cytotoxicity of MCF-7 breast adenocarcinoma cells; type: functional, Homo sapiens
How it was run: (§1)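 MCF-7 cells kept in folic acid-free RPMI 1640 with 10 nM (6R,S)-5-formyltetrahydrofolic acid as sole folate plus 10% charcoal-dialyzed FBS. MTT dye-reduction assay after continuous drug exposure for 96 h. Value is the concentration giving 50% reduction in growth rate.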

[3] = system: SW480; test: Cell culture cytotoxicity of SW480 colon adenocarcinoma cells.; type: functional, Homo sapiens
How it was run: (§2)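 SW480 or MOLT-4 cells grown in folic acid-free RPMI 1640 supplemented with 10 nM (6R,S)-5-formyltetrahydrofolic acid and 10% charcoal-dialyzed FBS. Continuous 72 h drug exposure, growth read by MTT tetrazolium dye reduction. Reported as the concentration halving growth rate.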

[4] = biological target: T1, Thymidylate synthase (Homo sapiens, UniProt P04818); test: Inhibition of purified human thymidylate synthase (TS) isolated from an Escherichia coli harboring a plasmid with thy A gene cloned from SV40 transformed human fibroblast cells; type: cell-free
How it was run: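 Purified recombinant human TS, expressed in E. coli from a thyA gene cloned from SV40-transformed human fibroblasts. Inhibition was measured by a modified tritium-release assay. Ki was estimated by treating compounds as tight-binding noncompetitive inhibitors.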

[5] = Velocity compared to a control 50 uM aminopterin run on each test; type: ADME
How it was run: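 Substrate activity toward partially purified hog liver folylpolyglutamate synthetase. Velocity expressed as percent of a 50 µM aminopterin control included in every run.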

[6] = system: MOLT-4; test: Cell culture cytotoxicity of MOLT-4 T-cell leukemia cells; type: functional, Homo sapiens; how it was run: as §2
[7] = system: SW480; test: Cell culture cytotoxicity of SW480 colon adenocarcinoma cells; type: functional, Homo sapiens; how it was run: as §2
[8] = biological target: T1, Thymidylate synthase; test: Inhibitory activity against thymidylate synthase (TS); conditions: read-out: I50
[9] = species: Sus scrofa; conditions: Liver
[10] = biological target: MOLT-4
[11] = system: MCF7; test: Cell culture cytotoxicity (CCCT) of MCF-7 breast adenocarcinoma cells; type: functional, Homo sapiens; how it was run: as §1
[12] = biological target: T1, Thymidylate synthase; test: Inhibition of purified human thymidylate synthase isolated from an Escherichia coli harboring thy A gene cloned from SV40 transformed human fibroblast cells; type: cell-free
[13] = Ratio of relative velocity to that of the Michaelis constant

T1 sequence (P04818 whole entry): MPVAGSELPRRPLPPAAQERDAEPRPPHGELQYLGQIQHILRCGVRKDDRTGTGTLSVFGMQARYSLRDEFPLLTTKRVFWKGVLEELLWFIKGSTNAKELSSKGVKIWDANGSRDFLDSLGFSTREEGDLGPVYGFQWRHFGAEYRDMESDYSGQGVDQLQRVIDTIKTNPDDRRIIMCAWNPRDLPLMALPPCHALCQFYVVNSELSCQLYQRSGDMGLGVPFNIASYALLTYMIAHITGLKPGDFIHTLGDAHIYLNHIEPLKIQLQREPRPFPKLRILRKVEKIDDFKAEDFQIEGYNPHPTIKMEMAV

Vm rel [5] [%]	SMILES	CCCT [2] [µM]	CCCT [7] [µM]	further results
	Nc1nc(O)c2c(ccc3cc(S(=O)(=O)Nc4ccc(C(=O)N[C@@H](CCC(=O)O)C(=O)O)cc4)c(Br)cc32)n1	>50		Inhibition [1]: 45%; CCCT [3]: >50 µM; Ki [4]: 16.4 µM
115	Nc1nc(O)c2c(n1)CCc1ccc(S(=O)(=O)Nc3ccc(C(=O)N[C@@H](CCC(=O)O)C(=O)O)cc3)cc1-2	0.65	7.9	CCCT [6]: 2.4 µM
	Cc1nc(O)c2c(n1)CCc1ccc(S(=O)(=O)N(C)c3ccc(C(=O)N[C@@H](CCC(=O)O)C(=O)O)cc3)cc1-2	>50	>50	
	C#CCN(c1ccc(C(=O)N[C@@H](CCC(=O)O)C(=O)O)cc1)S(=O)(=O)c1ccc2c(c1)CCc1nc(N)nc(O)c1-2	>50	>50	CCCT [6]: >50 µM
	Nc1nc(O)c2c(ccc3ccc(NS(=O)(=O)c4ccc(C(=O)N[C@@H](CCC(=O)O)C(=O)O)cc4)cc32)n1			Inhibition [1]: 42%; CCCT [3]: >100 µM; Ki [4]: 0.1 µM
	Cc1nc(O)c2c(ccc3ccc(S(=O)(=O)Nc4ccc(C(=O)N[C@@H](CCC(=O)O)C(=O)O)cc4)cc32)n1	0.07	2.4	CCCT [6]: 0.12 µM; Km [9]: 3.11 µM; Ki [10]: 4.9 µM
	Nc1nc(O)c2c(ccc3ccc(Br)cc32)n1			CCCT [11]: 10 µM; Ki [4]: 0.02 µM
	Nc1nc(O)c2c(n1)CCc1ccccc1-2	>100		
109	Cc1nc(O)c2c(n1)CCc1ccc(S(=O)(=O)Nc3ccc(C(=O)N[C@@H](CCC(=O)O)C(=O)O)cc3)cc1-2	0.65	4.1	CCCT [6]: 0.2 µM
102	Nc1nc(O)c2c(n1)CCc1cc(S(=O)(=O)Nc3ccc(C(=O)N[C@@H](CCC(=O)O)C(=O)O)cc3)ccc1-2	25		
	Cc1nc(O)c2c(ccc3c(S(=O)(=O)Nc4ccc(C(=O)N[C@@H](CCC(=O)O)C(=O)O)cc4)cccc32)n1	50	>100	Vel rem [5]: 55.2%
	Cc1nc(O)c2c(ccc3ccccc32)n1	>100		
185	Cc1nc2ccc3ccc(S(=O)(=O)Nc4ccc(C(=O)N[C@@H](CCC(=O)O)C(=O)O)cc4)cc3c2c(=O)[nH]1			Ki [12]: 0.0055 µM; V/K [13]: 59.6
28.9	Nc1nc(O)c2c(n1)CCc1cc(Br)c(S(=O)(=O)Nc3ccc(C(=O)N[C@@H](CCC(=O)O)C(=O)O)cc3)cc1-2	>100	>100	
	Cc1nc(O)c2c(n1)CCc1ccccc1-2	>100		
